Published values from different studies.
Compare with care: the assays were run in different laboratories. pEC50, pIC50: −log10 of the molar value.
Effect on: cell growth or viability

| SMILES | cell line | assay | conditions | endpoint | value |
| --- | --- | --- | --- | --- | --- |
| O=C(O)c1ccc(CN2CCC(CN[C@@H]3C[C@H]3c3ccccc3)CC2)cc1 | NCI-H510A | resazurin | 10 days | pEC50 | 6.96 |
| CC1=C(O)C(=O)C=C2C1=CC=C1[C@@]2(C)CC[C@@]2(C)[C@@H]3C[C@](C)(C(=O)OCCCBr)CC[C@]3(C)CC[C@]12C | MGC-803 | MTT | 48 h | pIC50 | 6.40 |
| COc1ccc(-c2ccc(-c3ccc(C(=N)N)nc3)s2)cc1 | NCI/ADR-RES | SRB |  | GI50 | 1.94 µM |
| CN1CCN(C(=O)[C@H](CCCN[C@@H]2C[C@H]2c2ccc(F)cc2)NC(=O)c2ccc(-n3ccnn3)cc2)CC1 | NCI-H510A | resazurin | 10 days | pEC50 | 7.98 |
| Cc1cc(C)n(C(=S)[S][Au][PH](CCCCCC[PH]([Au][S]C(=S)n2nc(C)cc2C)(c2ccccc2)c2ccccc2)(c2ccccc2)c2ccccc2)n1 | NCI/ADR-RES | SRB |  | GI50 | 1.3 µM |
| COc1ccc(-c2ccc(-c3ccc(C(=N)N)nc3)s2)cc1Cl | NCI/ADR-RES | SRB |  | GI50 | 2.01 µM |
| S=C([S][Au-][P+](CCCCCC[P+]([Au-][S]C(=S)n1cccn1)(c1ccccc1)c1ccccc1)(c1ccccc1)c1ccccc1)n1cccn1 | NCI/ADR-RES | SRB |  | GI50 | 3.99 µM |
| C=CC(=O)N1CCN(c2nc(=O)n(-c3c(C)ccnc3C(C)C)c3nc(-c4c(O)cccc4F)c(F)cc23)[C@@H](C)C1 | GP2d |  | 5 days | pEC50 | < 5.00 |
| COc1cccc(Oc2ccccc2NC(=O)CNC(=O)c2cccc3ccccc23)c1 | NCI/ADR-RES | SRB | 48 h | GI50 | 0.24 µM |
| C=CC(=O)N1CCN(c2cc(-c3noc([C@@]4(C)CCCc5sc(N)c(C#N)c54)n3)nc(N3CCN(C)C[C@@H]3C)c2)CC1 | GP2d |  | 5 days | pEC50 | 5.35 |
| Cn1nnc2c(C(N)=O)ncn2c1=O | HGC-27 |  |  | pEC50 | 3.75 |
